{"source": "paper PMC4324418", "about": "(ACS Chemical Neuroscience, 2014)", "key": {"[1]": {"molecular_target": "T1, cyno M4 (Macaca fascicularis, UniProt G7PQB4)", "T1 sequence (G7PQB4 1-479)": "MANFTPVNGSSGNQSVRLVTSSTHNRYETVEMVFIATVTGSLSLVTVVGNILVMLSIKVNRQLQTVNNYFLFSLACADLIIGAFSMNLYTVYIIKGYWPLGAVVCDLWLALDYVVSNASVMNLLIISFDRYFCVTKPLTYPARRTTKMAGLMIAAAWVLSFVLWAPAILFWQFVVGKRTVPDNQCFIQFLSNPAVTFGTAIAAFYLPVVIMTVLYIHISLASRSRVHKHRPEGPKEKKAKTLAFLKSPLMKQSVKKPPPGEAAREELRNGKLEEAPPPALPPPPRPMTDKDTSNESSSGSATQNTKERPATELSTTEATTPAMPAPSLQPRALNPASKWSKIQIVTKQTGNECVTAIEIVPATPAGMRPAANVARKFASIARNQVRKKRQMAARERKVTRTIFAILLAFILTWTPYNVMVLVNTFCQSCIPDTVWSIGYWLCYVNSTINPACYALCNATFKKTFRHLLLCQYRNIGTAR", "experiment": "Calcium mobilization, potentiation of ACh EC20", "format": "cell-based, cynomolgus monkey", "details": "maximum response as % of the Emax of ACh", "how_it_was_run": "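Receptor-expressing cells were plated at 15000 cells/well in DMEM with 10% dialyzed FBS, 20 mM HEPES and 1 mM pyruvate, and grown overnight at 37 °C/5% CO2. Test compound was added, then ACh at EC20 140 s later and at EC80 120 s later. Responses were normalized to 10 μM ACh maximum; ≥3 independent experiments.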"}, "[2]": {"tested_on": "human M1 receptor", "experiment": "Calcium mobilization, selectivity", "format": "cell-based", "how_it_was_run": "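Cells were seeded at 15000/well in DMEM with 10% dialyzed FBS, 20 mM HEPES and 1 mM pyruvate, then cultured overnight at 37 °C/5% CO2. M2 and M4 lines were cotransfected with Gqi5. Cells were loaded with 1 μM Fluo-4AM (HBSS, 20 mM HEPES, 2.5 mM probenecid, pH 7.4) for 50 min at 37 °C. ACh was added 140 s after test compound. Calcium signal was expressed as % of the 10 μM ACh maximum.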"}, "[3]": {"molecular_target": "T2, rat M4 receptor (Rattus norvegicus, UniProt P08485)", "T2 sequence (P08485 1-478)": "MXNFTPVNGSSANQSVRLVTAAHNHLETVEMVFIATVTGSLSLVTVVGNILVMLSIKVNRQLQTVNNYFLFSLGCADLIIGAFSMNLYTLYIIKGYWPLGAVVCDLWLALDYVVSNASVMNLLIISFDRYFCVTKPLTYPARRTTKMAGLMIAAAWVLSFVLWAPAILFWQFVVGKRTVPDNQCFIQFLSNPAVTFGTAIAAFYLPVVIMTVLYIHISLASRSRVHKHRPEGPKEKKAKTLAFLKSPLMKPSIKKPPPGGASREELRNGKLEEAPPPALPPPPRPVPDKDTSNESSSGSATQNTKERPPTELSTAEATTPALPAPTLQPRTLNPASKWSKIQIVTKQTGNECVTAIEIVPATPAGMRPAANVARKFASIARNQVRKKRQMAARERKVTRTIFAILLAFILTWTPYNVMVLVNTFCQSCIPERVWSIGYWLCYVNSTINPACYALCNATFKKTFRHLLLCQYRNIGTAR", "experiment": "[3H]NMS radioligand binding, modulation of ACh affinity", "details": "ACh displacement of [3H]NMS, modulator 300 nM to 10 μM", "how_it_was_run": "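Membranes came from CHO cells expressing rat M4 cotransfected with Gqi5, homogenized in 50 mM Tris-HCl/0.9% NaCl, pH 7.4. Membranes (10 μg/well) were incubated with 300 pM [3H]NMS, fixed modulator (300 nM–10 μM) or vehicle, and ACh (1 nM–1 mM) for 3 h at room temperature with shaking. Buffer was 100 mM NaCl, 10 mM MgCl2, 20 mM HEPES, […], pH 7.4. Nonspecific binding was set with 10 μM atropine. Bound ligand was filtered and counted; n ≥ 2. Cooperativity was fitted with the […].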"}, "[4]": {"tested_on": "57 GPCRs, ion channels, and transporters", "experiment": "Ricerca lead profiling screen, radioligand binding panel", "details": "10 μM"}, "[5]": {"experiment": "Amphetamine-induced hyperlocomotion in M4 KO mice", "format": "in vivo, mouse", "details": "mouse, brain, ip, 10 mg/kg, 10 mg/kg IP"}, "[6]": {"tested_on": "M4 KO mice", "experiment": "Amphetamine-induced hyperlocomotion in M4 KO mice", "format": "in vivo, mouse"}, "[7]": {"tested_on": "wild-type mice", "experiment": "MK-801-induced locomotor and nonlocomotor open field behaviors", "format": "in vivo, mouse", "how_it_was_run": "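After 90 min open-field habituation, mice received vehicle (10% Tween 80 IP) or test compound (3–30 mg/kg IP). Saline or MK-801 (0.3 mg/kg IP) followed 30 min later. Over the next 120 min, ambulatory episodes, vertical counts, stereotypic counts and resting time were scored. Groups were 7–13 mice; ANOVA with Bonferroni tests.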"}, "[8]": {"tested_on": "wild-type mice", "experiment": "Nociceptive response to increasing footshock current intensities", "format": "in vivo, mouse", "details": "10 mg/kg IP", "how_it_was_run": "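Mice received vehicle (10% Tween 80 in sterile water, IP) or test compound (10 mg/kg IP) and were placed in conditioning chambers 30 min later. Behavioural responses were scored over rising footshock currents, 0–0.5 mA in 0.05 mA steps. Groups had 6–10 animals. Data: mean ± SEM, one-way ANOVA with Bonferroni test.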"}, "[9]": {"tested_on": "wild-type mice", "experiment": "Cue-dependent fear conditioning", "format": "in vivo, mouse", "details": "3–30 mg/kg prior to the conditioning session"}, "[10]": {"tested_on": "wild-type mice", "experiment": "Modified Irwin neurological test battery", "format": "in vivo, mouse", "details": "10–30 mg/kg"}, "[11]": {"tested_on": "wild-type mice", "experiment": "Rotarod", "format": "in vivo, mouse", "details": "3–30 mg/kg IP, rotarod 20 rpm", "how_it_was_run": "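Mice received vehicle (10% Tween 80 in sterile water IP) or test compound (3–30 mg/kg IP). Sixty minutes later they were placed on the rotarod and latency to fall was measured. One-way ANOVA with Dunnett's test.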"}, "[12]": {"experiment": "Pharmacokinetic and brain distribution studies in mice", "details": "for AUC(0-t) / Cmax / Tmax: male, C57BL/6, mouse, in vivo"}}, "data": [{"smiles": "Cc1nnc2sc(C(=O)NCc3ccc(S(=O)(=O)C(F)(F)F)cc3)c(N)c2c1C", "note": "[VU0467154, 5-amino-3,4-dimethyl-N-(4-((trifluoromethyl)sulfonyl)benzyl)thieno[2,3-c]pyridazine-6-carboxamide]", "values": [{"measurement": "%AChmax", "setting": "[1]", "result": 57, "unit": "%"}, {"measurement": "potentiation of ACh response (calcium response)", "setting": "[2]", "result": "lack of a calcium response"}, {"measurement": "increase in M4 affinity for ACh (α)", "setting": "[3]", "result": 14.5, "unit": "fold"}, {"measurement": "log α (binding cooperativity with ACh)", "setting": "[3]", "result": "1.16 ± 0.06"}, {"measurement": "displacement of the radioligand", "setting": "[4]; all targets included in this panel", "result": "≤ 30", "unit": "%"}, {"measurement": "displacement of the radioligand", "setting": "[4]; majority of targets", "result": "≤ 20", "unit": "%"}, {"measurement": "concentration at 2.5 h", "setting": "[5]; mean Cbrain, at 2.5 h postadministration", "result": 0.217, "unit": "µM"}, {"measurement": "concentration at 2.5 h", "setting": "[5]; mean Cbrain,u, 2.5 h, in vitro mouse fubrain 0.014", "result": 0.003, "unit": "µM"}, {"measurement": "effect on amphetamine-induced hyperlocomotion", "setting": "[6]", "result": "had no effect on the time course of amphetamine-induced hyperlocomotion"}, {"measurement": "mean reversal of AHL", "setting": "[6]; 10 mg/kg IP, amphetamine […] SC", "result": "–6.6%"}, {"measurement": "reversal of MK-801-induced increases in ambulatory episodes and vertical counts", "setting": "[7]", "result": "potently reversed"}, {"measurement": "reversal of MK-801-mediated increase in stereotypic counts and decreases in resting time", "setting": "[7]", "result": "appeared to be less potent"}, {"measurement": "footshock threshold to elicit jumping", "setting": "[8]", "result": "increased the threshold to elicit jumping"}, {"measurement": "twitching, flinching, and vocalizing responses to increasing foot shock intensities", "setting": "[8]", "result": "did not alter"}, {"measurement": "acquisition of cue-dependent fear conditioning", "setting": "[9]", "result": "enhanced acquisition of cue-dependent fear conditioning"}, {"measurement": "autonomic and somatosensory side effects", "setting": "[10]", "result": "did not exhibit autonomic and somatosensory side effects"}, {"measurement": "latency to fall", "setting": "[11]", "result": "did not alter the latency to fall"}, {"measurement": "AUC(0-t)", "setting": "[12]; ip, 3 mg/kg", "result": 9.2, "unit": "µM·h"}, {"measurement": "Cmax", "setting": "[12]; ip, 3 mg/kg", "result": 2, "unit": "µM"}, {"measurement": "Tmax", "setting": "[12]; ip, 3 mg/kg", "result": 1, "unit": "h"}, {"measurement": "AUC(0-t)", "setting": "[12]; ip, 10 mg/kg", "result": 39, "unit": "µM·h"}, {"measurement": "Cmax", "setting": "[12]; ip, 10 mg/kg", "result": 5.6, "unit": "µM"}, {"measurement": "Tmax", "setting": "[12]; ip, 10 mg/kg", "result": 0.5, "unit": "h"}, {"measurement": "Tmax", "setting": "[12]; ip, 30 mg/kg", "result": 0.5, "unit": "h"}, {"measurement": "AUC(0-t)", "setting": "[12]; po, 10 mg/kg", "result": 46, "unit": "µM·h"}, {"measurement": "Cmax", "setting": "[12]; po, 10 mg/kg", "result": 7.6, "unit": "µM"}, {"measurement": "Tmax", "setting": "[12]; po, 10 mg/kg", "result": 1, "unit": "h"}, {"measurement": "AUC(0-t)", "setting": "[12]; po, 30 mg/kg", "result": 66, "unit": "µM·h"}, {"measurement": "Cmax", "setting": "[12]; po, 30 mg/kg", "result": 11, "unit": "µM"}, {"measurement": "Tmax", "setting": "[12]; po, 30 mg/kg", "result": 1, "unit": "h"}, {"measurement": "brain AUC0–24h", "setting": "[12]; mouse, IP 3 mg/kg, brain", "result": 5.9, "unit": "µM·h"}]}]}
